In ChEMBL document CHEMBL4651341, “The discovery of a novel series of compounds with single-dose efficacy against juvenile and adult Schistosoma species” (PLoS Negl Trop Dis, 2021):
In brackets after ≈: the same amount, converted by molar mass.

Assays:
Schistosoma mansoni [1] = experiment: Concentration required to kill 50% of 42 day old worms 5 days after drug treatment.; format: functional, organism-based; details: Puerto Rican, 120 h
Procedure, shortened: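 Adult S. mansoni were perfused from CD1 mice 6 weeks post-infection and washed. They were cultured 3 pairs per well in 1 mL DMEM with 2 mM glutamine, penicillin/streptomycin and 10% FCS […] at 37 °C, 5% CO2. Viability of individual worms was scored on day 5 (120 h).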

Schistosoma mansoni [2] = experiment: Concentration required to kill 50% of 21 day old worms 5 days after drug treatment.; format: functional, organism-based; details: Puerto Rican, 120 h
Procedure, shortened: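 Juvenile S. mansoni (Puerto Rican strain) were perfused from CD1 mice 3 weeks post-infection and washed. They were cultured 6–8 per well in 200 µL DMEM with 2 mM glutamine, penicillin/streptomycin and 10% FCS at 37 °C, 5% CO2. Viability of individual worms was scored on day 5 after dosing (120 h).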

[3] = Concentration required to kill 50% MRC-5 cells as detected by Alamar blue staining; format: toxicity, cell-based, MRC5; details: homo sapiens, read-out: TC50 (the source's name)
[4] = Solubility at 25 degC of compound (diluted from DMSO) in PBS at pH 7.4 determined after 24h (1h sonication, 22h shaking, 1h sonication) by LCMS/MS; format: physicochemical
[5] = Concentration required to kill 50% HepG2 cells as detected by MTT staining; format: toxicity, cell-based; details: homo sapiens, read-out: TC50 (the source's name)
[6] = Mean oral bioavailability in Swiss albino male mice at […] per compound (administered in a mixture of 5 compounds to 3 mice) assessed by LCMS/MS.; note: dose 2.5 mg/kg; format: ADME, organism-based; details: male, Swiss albino, mouse, in vivo, read-out: Bioavailability
[7] = Mean AUC inf in Swiss albino male mice at 1 mg/kg per compound (administered iv in a mixture of 5 compounds to 3 mice) assessed by LCMS/MS.; format: ADME, organism-based; details: male, Swiss albino, mouse, in vivo
Procedure, shortened: (§1)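 Male Swiss albino mice (~30 g), 3 per experiment, mostly dosed as mixtures of 5 compounds iv via the lateral tail vein. Vehicle: 10% DMSO/90% 50 mM Na2HPO4 with 0.5% Tween-80. Blood sampled at 5, 15, 30 min and 1, 2, 4, 8, 24 h. Plasma stored at −20 °C and quantified by LC-MS after acetonitrile precipitation.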

[8] = Mean observed clearance in Swiss albino male mice at 1 mg/kg per compound (administered iv in a mixture of 5 compounds to 3 mice) assessed by LCMS/MS.; format: ADME, organism-based; details: male, Swiss albino, mouse, in vivo, read-out: Clearance (converted); procedure, shortened: as §1
[9] = Mean volume of distribution at steady state in Swiss albino male mice at 1 mg/kg per compound (administered iv in a mixture of 5 compounds to 3 mice) assessed by LCMS/MS.; format: ADME, organism-based; details: mouse, in vivo, read-out: Volume
Procedure, shortened: (§2)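 Male Swiss albino mice (~30 g), 3 per experiment, mostly dosed as mixtures of 5 compounds iv via the lateral tail vein. Vehicle: 10% DMSO/90% 50 mM Na2HPO4 with 0.5% Tween-80. Plasma stored at −20 °C and quantified by LC-MS after acetonitrile precipitation.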

[10] = Mean half-life in Swiss albino male mice at 1 mg/kg per compound (administered iv in a mixture of 5 compounds to 3 mice) assessed by LCMS/MS.; format: ADME, organism-based; details: mouse, in vivo; procedure, shortened: as §2
[11] = Mean plasma concentration at 24h in Swiss albino male mice at […] per compound (administered orally in a mixture of 5 compounds to 3 mice) assessed by LCMS/MS.; format: ADME, organism-based; details: mouse, po
[12] = Mean plasma concentration at 4h in Swiss albino male mice at […] per compound (administered orally in a mixture of 5 compounds to 3 mice) assessed by LCMS/MS.; format: ADME, organism-based; details: mouse, po
[13] = Mean time to peak plasma concentration in Swiss albino male mice at […] per compound (administered orally in a mixture of 5 compounds to 3 mice) assessed by LCMS/MS.; format: ADME, organism-based; details: mouse, po
[14] = Plasma protein binding determined at 10uM by LC-MS/MS.; format: ADME, cell-free; details: mouse
Procedure, shortened: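 Equilibrium dialysis of plasma spiked at 10 µM (0.1% DMSO) against PBS pH 7.4, 6 h at 37 °C, duplicates. Both chambers analysed by LC-MS/MS after acetonitrile precipitation. % free = buffer/plasma area ratio; recovery also calculated.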

[15] = Partition coefficient of compound between n-octanol and PBS (pH7.4); format: physicochemical; details: octanol/water, pH 7.4
Procedure, shortened: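 Shake-flask method using octanol and PBS pH 7.4, each pre-saturated with the other. Compound was shaken 2 h at 850 rpm, 25 °C, then the phases were separated by centrifugation and both layers diluted and analysed by LC-MS/MS. LogD = log(octanol AUC × relative dilution / buffer AUC).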

[16] = Percentage of parent compound remaining after incubation for 30 minutes with cyropreserved mouse hepatocytes at a concentration of 1uM compound and […], determined by LCMS; format: ADME, tissue-based, Hepatocyte; details: cryopreserved mouse hepatocytes, read-out: Stability
Procedure, shortened: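 Compound was incubated at 1 µM final (2 µM working solution mixed 1:1 with hepatocyte suspension) in supplemented KHB pH 7.4. Conditions: 37 °C, 5% CO2, gentle mixing, duplicates. Reaction quenched with ice-cold acetonitrile containing standard; analysed by LC-MS/MS. % remaining = AUC at t / AUC at T0.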

Row | SMILES | EC50 (Schistosoma mansoni [1]) | EC50 (Schistosoma mansoni [2]) | CC50 [3] | solubility kinetic at 24 h [4] | CC50 [5] | bioavailability [6] | AUC(0-inf) [7] | clearance [8] | Vd [9] | half-life [10] | concentration at 24 h [11] | concentration at 4 h [12] | Tmax [13] | Binding [14] | Lipophilicity [15] | remaining at 0.5 h, 1 µM [16]
1 | COc1ccc(-c2cnc3cnc(-c4ccc(N5CCN(C)CC5)nc4)cn23)cc1 | > 25 µM | 15 µM | 20.9 µM |  |  |  |  |  |  |  |  |  |  |  |  | 
2 | CCOc1cccc(-c2cn3c(-c4ccc(OC)cc4)cnc3cn2)c1 | 12.1 µM | 11 µM | 37.7 µM |  |  |  |  |  |  |  |  |  |  |  |  | 
3 | Cc1nc2cnc(-c3cccc(C(C)C)c3)cn2c1-c1ccc(O)cc1 | < 0.43 µM | < 0.421 µM | > 50 µM | 1.19 µM (≈ 0.409 µg/mL) | > 11.5 µM |  |  |  |  |  |  |  |  |  |  | 
4 | CC(C)Oc1cccc(-c2cn3c(-c4cnn(Cc5ccccc5)c4)cnc3cn2)c1 | > 25 µM | > 25 µM | 39.4 µM |  |  |  |  |  |  |  |  |  |  |  |  | 
5 | Oc1cc(F)c(-c2cnc3cnc(-c4cccc(C(F)(F)F)c4)cn23)c(F)c1 | 2.38 µM | 2.65 µM | 8.13 µM | 2.88 µM (≈ 1.13 µg/mL) | 23.1 µM | 41.7% | 870 ng·h/mL | 9.63 mL/min/kg | 0.918 L/kg | 177 min | 0.1 ng/mL | 171 ng/mL | 15 min | 99.595% | 3.12 = | 74.1%
6 | CC(C)c1cccc(-c2cn3c(-c4ccc(O)c(F)c4)cnc3cn2)c1 | 0.823 µM | 1.32 µM | > 50 µM |  | > 30 µM |  |  |  |  |  |  |  |  |  |  | 
7 | Cc1nc2cnc(-c3cccc(C(F)(F)F)c3)cn2c1-c1c(F)cc(O)cc1F |  | 0.172 µM |  | 1.73 µM (≈ 0.701 µg/mL) | 8.4 µM | 4% | 99.6 ng·h/mL | 86 mL/min/kg | 1.8 L/kg | 27.5 min | 0.1 ng/mL | 2.67 ng/mL | 15 min | 99.88% | 3.81 = | 42.3%
8 | COc1ccc(-c2cnc3cnc(-c4cccc(OC(C)C)c4)cn23)cc1OC | 5.56 µM | 9.51 µM | 28.7 µM |  |  |  |  |  |  |  |  |  |  |  |  | 
9 | Oc1ccc(-c2cnn3ccc(-c4cccc(C(F)(F)F)c4)cc23)c(F)c1 |  | 2.65 µM |  | 1.42 µM (≈ 0.529 µg/mL) |  | 0% | 52.7 ng·h/mL | 158 mL/min/kg | 2.85 L/kg | 25 min | 0.1 ng/mL | 0.1 ng/mL | 15 min | 100% | 4.27 = | 50.9%
10 | CC(C)Oc1cccc(-c2cn3c(-c4ccc5[nH]ncc5c4)cnc3cn2)c1 | 7.19 µM | 7.5 µM | 22.2 µM |  |  |  |  |  |  |  |  |  |  |  |  | 
11 | CC(C)c1cccc(-c2cn3c(-c4ccc(O)cc4F)cnc3cn2)c1 | 0.262 µM | 0.636 µM | 11.1 µM | 1.23 µM (≈ 0.427 µg/mL) | > 11.1 µM |  |  |  |  |  |  |  |  |  |  | 
12 | CCc1nc2cnc(-c3cccc(C(F)(F)F)c3)cn2c1-c1ccc(OC)c(O)c1 | < 0.133 µM | 0.0829 µM | > 50 µM | 0.672 µM (≈ 0.278 µg/mL) | > 30 µM |  |  |  |  |  |  |  |  |  | 3.97 = | 
13 | CCc1cccc(-c2cn3c(-c4ccc(OC)c(OC)c4)cnc3cn2)c1 | 1.06 µM | 2.79 µM | 29.9 µM |  |  |  |  |  |  |  |  |  |  |  |  | 
14 | CC(C)c1nc2cnc(-c3cccc(C(F)(F)F)c3)cn2c1-c1ccc(O)cc1F | < 0.122 µM | 0.0792 µM | 14.5 µM | 6.8 µM (≈ 2.82 µg/mL) | 9 µM |  |  |  |  |  |  |  |  | 99.945% | 4.82 = | 54.4%
